Tested on: MS2 coat protein
Experiment: apparent Kd, MS2 coat protein; higher = weaker binding; RNA-MaP array
Method in brief: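 Apparent Kd values come from the median of binding-curve fits to single clusters. To obtain them, designed RNAs transcribed on an Illumina sequencing chip from sequenced DNA templates were incubated at room temperature with fluorescently labeled MS2 coat protein at 1.5 nM to 3 μM, with or without input ligand, for 0.8–1.5 h at the lowest and 10–20 min at the highest concentrations. Designs measured on fewer than 10 clusters were excluded.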

[1] = designed as: OFF switch for flavin mononucleotide, no ligand
[2] = ligand present: flavin mononucleotide, designed as: OFF switch for flavin mononucleotide
[3] = designed as: ON switch for flavin mononucleotide, no ligand
[4] = ligand present: flavin mononucleotide, designed as: ON switch for flavin mononucleotide

## GCUUUGCUGUGGUCCCUGAUACAUGAGGAUCACCCAUGUGAGAAGGAUAUUCAGAAUGGUCUCCCGAAGAAGGUCUGCACCUGG
[1]
  apparent Kd: 0.0154 µM
[2]
  apparent Kd: 0.0113 µM

## CAGACCCGGAAGAAGGAGGAGACAUAAACACGCCUAGGAUAUACGCCUGAAUAAACGUAAACAUGAGGAUCACCCAUGUCAAAC
[3]
  apparent Kd: 0.0095 µM
[4]
  apparent Kd: 0.0084 µM

## UACCCUCGAGGAUAUUAGCUAGCGAACAUGAGGAUCACCCAUGUGCAUCUUCCCAGCCGUUAAGAAGGCGAUUACC
[1]
  apparent Kd: 0.0931 µM
[2]
  apparent Kd: 0.0792 µM

## CUAAUGGAAGGAUAUACAUGAGGAUCACCCAUGUUUAAGUGAUUAGCGAAUUGUCAACGUAGAAGGUCCAAUUA
[1]
  apparent Kd: 0.0426 µM
[2]
  apparent Kd: 0.0843 µM

## CCUCGAACGGCAGGAUAUAUUGGUCAAAAUUCUAUAGAAGGGCCUCUCCCUGGAACAUGAGGAUCACCCAUGUGCGCACUUGUG
[3]
  apparent Kd: 0.0574 µM
[4]
  apparent Kd: 0.0619 µM

## CUACCUACAGGAUAUACAUGAGGAUCACCCAUGUUUCAACGUGGAACAGGUUGAACAUGUAGAAGGGAAUCGUU
[1]
  apparent Kd: 0.0204 µM
[2]
  apparent Kd: 0.0172 µM

## AAGGAAUAUGAGGAUAUUGAUGCGAAACCUACUCAAGAAGGCAUAACAUGAGGAUCACCCAUGUGACCCUUAUA
[1]
  apparent Kd: 0.0194 µM
[2]
  apparent Kd: 0.0344 µM

## AAUGAUGCGAUCUACAGUCGAGGAUUCGAUACCAGCAACGGGCGUUGCCCUUGGCAGCGAGCUACAUGAGGAUCACCCAUGUUAC
Designed as: OFF switch for theophylline, no ligand
  apparent Kd: 0.0199 µM
Ligand present: theophylline, designed as: OFF switch for theophylline
  apparent Kd: 0.0347 µM

## GAAAUCAGAGGAUAUCAGUCAUGUCACAUGAGGAUCACCCAUGUUUGUGUUUUGGUAGAUUGAGAAGGCUGCGACC
[1]
  apparent Kd: 0.0166 µM
[2]
  apparent Kd: 0.00966 µM

## ACUAUACAUGAGGAUCACCCAUGUGGUCACAUAUGAGGAUAUAUGCGGCUGUCCCGGUCAAUAGAAGGCAUAUUUA
[3]
  apparent Kd: 0.052 µM
[4]
  apparent Kd: 0.0535 µM

## AAGUGACAUGAGGAUCACCCAUGUGAGGAUAUGGCUGAACAGAAAUAUGGGAAAAGAGCCAGAAGGCACGCCGG
[1]
  apparent Kd: 0.0623 µM
[2]
  apparent Kd: 0.112 µM

## UUAUACGCGAAAGGAUAUCUGAGAGUGGGAUCGUGGACAUGAGGAUCACCCAUGUGGAGAGAGGGAGAGAAGGUUCGGGUAUUC
[1]
  apparent Kd: 0.0317 µM
[2]
  apparent Kd: 0.0295 µM

## UUAAUCGUGCAUGAUACCAGUAUCCGUAGAUACAUGAGGAUCACCCAUGUCUGGUUGGAAUACCCUUGGCAGCAUGGGUUGAGGA
Designed as: ON switch for theophylline, no ligand
  apparent Kd: 0.242 µM
Ligand present: theophylline, designed as: ON switch for theophylline
  apparent Kd: 0.249 µM

## AUUGUGAUAGCAGGAUAUUGUAUUGGUACAUGAGGAUCACCCAUGUUAAAAUCCUCUUGAUUUAGCAAGAAGGGCUCCAUGGCA
[1]
  apparent Kd: 0.0218 µM
[2]
  apparent Kd: 0.0183 µM

## ACCUACGUAGGAUAUACGCAUCGUGGACCGCAUGCCCGUGCACAUGAGGAUCACCCAUGUAGAAGGACGUACGC
[1]
  apparent Kd: 0.0171 µM
[2]
  apparent Kd: 0.0226 µM

## GGGCGCCGAGGAUAUCACAGGAGUAACAUGAGGAUCACCCAUGUAUCAGUGGGCGUAAUAUGAGAAGGCGGUGGUU
[1]
  apparent Kd: 0.0855 µM
[2]
  apparent Kd: 0.0435 µM

## AGUUACAAUGUCAGGAUAUUGCUCCCACGACGGAACAAGAAGGGACAUGAGGAUCACCCAUGUUAGUCUUCGUC
[1]
  apparent Kd: 0.00496 µM
[2]
  apparent Kd: 0.00598 µM

## UCGCUGUAAGAGAAGGGCUCUGCAUGAGCACAUGAGGAUCACCCAUGUAAGAUCCUAAAGUACGAGCAGGAUAUCUCCGAGUGG
[1]
  apparent Kd: 0.106 µM
[2]
  apparent Kd: 0.0773 µM

## AAGAACCAGAUAGGAUAUCCGUUUAAAUCACAAGGAGAAGGAUCAAAUACAAAACAUGAGGAUCACCCAUGUGGAAGAUAGCUA
[3]
  apparent Kd: 0.0332 µM
[4]
  apparent Kd: 0.0187 µM

## CUCCUGGAAGGAUAUGUGUUUCAGGACAUGAGGAUCACCCAUGUAGAACCUCUCUCCCGCACAGAAGGUCCAUUGU
[1]
  apparent Kd: 0.0743 µM
[2]
  apparent Kd: 0.247 µM

## UACAUUCGUCAGGAUAUCCAUCAGCCAGGCCUCGGAGAAGGGACUACAUGAGGAUCACCCAUGUGUAACCUCGU
[1]
  apparent Kd: 0.0404 µM
[2]
  apparent Kd: 0.0888 µM

## GUAUGCCACAGGGACAUGAGGAUCACCCAUGUAAAUACGGAUAGAAGGCGACGAGCGUAGCUCUUCGAGGAUAUAUGCUUUUUG
[1]
  apparent Kd: 0.0315 µM
[2]
  apparent Kd: 0.0342 µM

## AUCCGUGCAGCAAAUGGAGUGACAUGAGGAUCACCCAUGUAUGAGGAUAUGGCUCCGCCAGGGUACCAGAAGGCAUAAGGGAGG
[3]
  apparent Kd: 0.908 µM
[4]
  apparent Kd: 0.627 µM
